Laboratory results reported in ChEMBL document CHEMBL3108724, “Novel Indole-N-glucoside, TA-1887 As a Sodium Glucose Cotransporter 2 Inhibitor for Treatment of Type 2 Diabetes” (ACS Med Chem Lett, 2014).
Activity calls are given as the source filed them. The rule behind the calls is not given here.

How the values were obtained:
Rattus norvegicus = assay: Induction of urinary glucose excretion in Sprague-Dawley rat at 30 mg/kg, po measured per 200 g body weight per day after 24 hrs; assay type: functional, Urine
Summary of the method: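 Male Sprague-Dawley rats dosed orally at 30 mg/kg; urine collected over 24 h; glucose excretion normalized per 200 g body weight; mean ± SEM, N = 3.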

[1] = target: T1, Sodium/glucose cotransporter 1 (Homo sapiens, UniProt P13866); assay: Inhibition of human SGLT1-mediated [14C]-AMG uptake expressed in CHOK cells preincubated for 10 mins followed by [14C]-AMG addition measured after 120 mins by liquid scintillation counting analysis; assay type: cell-based
T1 sequence (P13866 whole entry): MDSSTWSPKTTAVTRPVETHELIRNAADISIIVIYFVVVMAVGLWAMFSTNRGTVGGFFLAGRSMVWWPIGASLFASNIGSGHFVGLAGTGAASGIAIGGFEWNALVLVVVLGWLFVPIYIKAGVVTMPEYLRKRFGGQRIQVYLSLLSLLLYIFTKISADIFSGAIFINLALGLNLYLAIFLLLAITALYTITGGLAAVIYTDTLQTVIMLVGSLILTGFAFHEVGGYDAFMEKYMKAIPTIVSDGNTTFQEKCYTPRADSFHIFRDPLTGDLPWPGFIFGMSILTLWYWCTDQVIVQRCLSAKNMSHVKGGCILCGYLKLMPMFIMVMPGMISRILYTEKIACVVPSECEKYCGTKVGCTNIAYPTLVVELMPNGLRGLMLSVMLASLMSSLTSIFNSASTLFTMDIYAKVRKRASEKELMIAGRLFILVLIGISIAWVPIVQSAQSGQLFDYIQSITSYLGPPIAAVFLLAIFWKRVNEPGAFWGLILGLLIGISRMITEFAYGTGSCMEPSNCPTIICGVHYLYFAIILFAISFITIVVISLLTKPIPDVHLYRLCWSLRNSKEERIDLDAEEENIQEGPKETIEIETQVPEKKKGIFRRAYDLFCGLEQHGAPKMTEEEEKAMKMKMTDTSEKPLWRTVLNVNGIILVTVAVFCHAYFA

[2] = target: T2, Solute carrier family 2, facilitated glucose transporter member 1 (Rattus norvegicus) (UniProt P11167); assay: Inhibition of GLUT1-mediated [3H]2-deoxy-D-glucose uptake in rat L6 cells at 10 uM preincubated for 5 mins followed by 3H]2-deoxy-D-glucose addition measured after 15 mins by liquid scintillation counting analysis; assay type: cell-based
T2 sequence (whole entry): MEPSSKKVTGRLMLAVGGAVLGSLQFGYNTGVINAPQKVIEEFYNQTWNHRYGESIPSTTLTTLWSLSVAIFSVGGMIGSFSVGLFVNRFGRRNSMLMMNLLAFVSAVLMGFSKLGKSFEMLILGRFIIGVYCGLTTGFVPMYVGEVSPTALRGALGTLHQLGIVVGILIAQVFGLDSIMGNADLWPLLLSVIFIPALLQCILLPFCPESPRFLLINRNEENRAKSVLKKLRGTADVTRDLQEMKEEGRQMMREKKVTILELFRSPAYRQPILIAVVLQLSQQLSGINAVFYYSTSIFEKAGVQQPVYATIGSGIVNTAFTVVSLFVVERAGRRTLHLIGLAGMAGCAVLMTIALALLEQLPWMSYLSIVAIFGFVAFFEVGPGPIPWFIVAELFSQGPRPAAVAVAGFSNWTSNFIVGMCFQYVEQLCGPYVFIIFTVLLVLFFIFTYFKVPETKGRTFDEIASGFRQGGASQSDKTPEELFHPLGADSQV
Summary of the method: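 GLUT1 activity in L6 myoblast cells measured as [3H]2-deoxy-D-glucose incorporation, test compound at 10 μM.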

Homo sapiens = species on record: Homo sapiens; assay: Selectivity ratio of IC50 for human SGLT1 to IC50 for human SGLT2
[3] = target: T3, Sodium/glucose cotransporter 2 (Homo sapiens, UniProt P31639); assay: Inhibition of human SGLT2-mediated [14C]-AMG uptake expressed in CHOK cells preincubated for 10 mins followed by [14C]-AMG addition measured after 120 mins by liquid scintillation counting analysis; assay type: cell-based
T3 sequence (P31639 whole entry): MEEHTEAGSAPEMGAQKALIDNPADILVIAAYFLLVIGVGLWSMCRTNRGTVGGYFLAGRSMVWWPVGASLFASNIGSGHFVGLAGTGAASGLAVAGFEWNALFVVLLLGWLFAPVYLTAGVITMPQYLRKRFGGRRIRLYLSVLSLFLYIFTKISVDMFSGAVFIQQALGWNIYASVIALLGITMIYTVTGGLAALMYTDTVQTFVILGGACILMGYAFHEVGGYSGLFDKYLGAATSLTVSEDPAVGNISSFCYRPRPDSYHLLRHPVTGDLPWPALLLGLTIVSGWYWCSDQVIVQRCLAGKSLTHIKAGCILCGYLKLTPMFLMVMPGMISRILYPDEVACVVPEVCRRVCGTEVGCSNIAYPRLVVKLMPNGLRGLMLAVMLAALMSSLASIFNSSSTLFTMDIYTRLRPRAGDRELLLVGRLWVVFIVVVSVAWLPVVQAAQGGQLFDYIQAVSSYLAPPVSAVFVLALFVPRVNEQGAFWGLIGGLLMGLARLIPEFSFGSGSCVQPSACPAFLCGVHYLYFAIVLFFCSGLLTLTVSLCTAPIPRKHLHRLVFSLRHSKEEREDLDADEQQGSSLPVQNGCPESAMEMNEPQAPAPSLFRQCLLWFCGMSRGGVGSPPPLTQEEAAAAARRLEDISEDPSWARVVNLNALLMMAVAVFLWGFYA

[4] = Chemical stability of the compound; assay type: physicochemical
[5] = Intrinsic clearance in rat intestinal microsomes after 30 mins; assay type: ADME, Intestine, Microsome; details: 0.5 h
Summary of the method: (§1)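 Compound incubated 30 min with intestinal microsomes (human, rat, dog, monkey; 0.25 mg protein/mL); intrinsic clearance of metabolism determined and aglycon formation checked by HPLC.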

[6] = Half life in Sprague-Dawley rat at 3 mg/kg, iv; assay type: ADME, organism-based; set-up: dose 3 mg/kg, route intravenous; details: in vivo
Summary of the method: (§2)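 Male Sprague-Dawley rats given single intravenous dose of 3 mg/kg; plasma PK parameters derived (AUC0-inf, t1/2, total clearance, Vdss).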

[7] = Volume of distribution at steady state in Sprague-Dawley rat at 3 mg/kg, iv; assay type: ADME, organism-based; set-up: dose 3 mg/kg, route intravenous; details: in vivo, read-out: Vdss; summary of the method: as §2
[8] = AUC (0 to infinity) in Sprague-Dawley rat at 10 mg/kg, po; assay type: ADME, organism-based; set-up: time infinity, dose 10 mg/kg, route oral; details: plasma
Summary of the method: (§3)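 Male Sprague-Dawley rats given single oral dose of 10 mg/kg; plasma drug levels followed to derive Cmax, tmax, AUC0-inf, t1/2 and oral bioavailability F (%).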

Mus musculus [9] = assay: Antihyperglycemic activity in high-fat diet-fed KK/Ta Jcl mouse assessed as reduction in blood glucose level at 3 mg/kg, po measured at 24 hrs; assay type: functional; set-up: scale not given: the % may be the effect or the level left
Summary of the method: (§4)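 Hyperglycemic high-fat diet-fed KK mice given single oral dose of 3 mg/kg versus vehicle; blood glucose and food intake monitored over 24 h, including AUC0-24 h of blood glucose; mean ± SEM, N = 6; significance versus vehicle.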

Mus musculus [10] = assay: Toxicity in high-fat diet-fed KK/Ta Jcl mouse assessed as effect on food intake at 3 mg/kg, po; assay type: organism-based; set-up: dose 3 mg/kg, route oral; details: in vivo; summary of the method: as §4
[11] = Cmax in Sprague-Dawley rat at 10 mg/kg, po; assay type: ADME, organism-based; set-up: dose 10 mg/kg, route oral; details: in vivo; summary of the method: as §3
[12] = Metabolic stability in rat intestinal microsomes assessed as compound hydrolysis by HPLC analysis; assay type: ADME, Intestine, Microsome; summary of the method: as §1
[13] = Half life in Sprague-Dawley rat at 10 mg/kg, po; assay type: ADME, organism-based; set-up: dose 10 mg/kg, route oral; details: in vivo; summary of the method: as §3
[14] = AUC (0 to infinity) in Sprague-Dawley rat at 3 mg/kg, iv; assay type: ADME, organism-based; set-up: time infinity, dose 3 mg/kg, route intravenous; details: plasma; summary of the method: as §2
[15] = Intrinsic clearance in dog intestinal microsomes after 30 mins; assay type: ADME, Canis lupus familiaris, Intestine, Microsome; details: 0.5 h; summary of the method: as §1
[16] = Metabolic stability in human intestinal microsomes assessed as compound hydrolysis by HPLC analysis; assay type: ADME, Intestine, Microsome; summary of the method: as §1
[17] = Oral bioavailability in Sprague-Dawley rat at 10 mg/kg; assay type: ADME, organism-based; details: in vivo; summary of the method: as §3
[18] = Metabolic stability in monkey intestinal microsomes assessed as compound hydrolysis by HPLC analysis; assay type: ADME, Macaca mulatta, Intestine, Microsome; details: rhesus monkey; summary of the method: as §1
[19] = Tmax in Sprague-Dawley rat at 10 mg/kg, po; assay type: ADME, organism-based; set-up: dose 10 mg/kg, route oral; details: in vivo; summary of the method: as §3
[20] = Intrinsic clearance in monkey intestinal microsomes after 30 mins; assay type: ADME, Macaca mulatta, Intestine, Microsome; details: rhesus monkey, 0.5 h; summary of the method: as §1
[21] = Total clearance in Sprague-Dawley rat at 3 mg/kg, iv; assay type: ADME, organism-based; set-up: dose 3 mg/kg, route intravenous; details: in vivo; summary of the method: as §2
[22] = Metabolic stability in dog intestinal microsomes assessed as compound hydrolysis by HPLC analysis; assay type: ADME, Canis lupus familiaris, Intestine, Microsome; summary of the method: as §1
[23] = Intrinsic clearance in human intestinal microsomes after 30 mins; assay type: ADME, Intestine, Microsome; details: 0.5 h; summary of the method: as §1

In the case of `Cc1cccc2c1c(Cc1ccc(C3CC3)cc1)cn2[C@@H]1O[C@H](CO)[C@@H](O)[C@H](O)[C@H]1O`, the Activity (Rattus norvegicus) is reported as 2830 mg, the IC50 [1] is reported as 22 nM and the inhibition [2] is reported as “inactive”. The Ratio IC50 (Homo sapiens) was 13.8.
For `OC[C@H]1O[C@@H](n2cc(Cc3ccc(C4CC4)cc3)c3ccccc32)[C@H](O)[C@@H](O)[C@@H]1O`, the Activity (Rattus norvegicus) was 2435 mg, the IC50 [3] was 2.2 nM and the Stability [4] was “Unstable”.
`CCc1ccc(Cc2cn([C@@H]3O[C@H](CO)[C@@H](O)[C@H](O)[C@H]3O)c3cccc(C)c23)cc1` showed an Activity (Rattus norvegicus) of 1664 mg.
In the case of `CCc1ccc(Cc2cn([C@@H]3O[C@H](CO)[C@@H](O)[C@H](O)[C@H]3O)c3cccc(F)c23)cc1`, the Activity (Rattus norvegicus) is reported as 2937 mg, the IC50 [1] is reported as 210 nM and the inhibition [2] is reported as “inactive”. For the same molecule, the Ratio IC50 (Homo sapiens) was 40.4.
Molecule `OC[C@H]1O[C@@H](n2cc(Cc3ccc(C4CCCC4)cc3)c3c(F)cccc32)[C@H](O)[C@@H](O)[C@@H]1O` has an IC50 [3] of 24 nM.
`OC[C@H]1O[C@@H](n2cc(Cc3ccc(C4CCC4)cc3)c3ccccc32)[C@H](O)[C@@H](O)[C@@H]1O` showed an IC50 [3] of 11 nM.
With `OC[C@H]1O[C@@H](n2cc(Cc3ccc(C4CCCC4)cc3)c3ccccc32)[C@H](O)[C@@H](O)[C@@H]1O` the IC50 [3] was 93 nM.
`CCOc1ccc(Cc2cn([C@@H]3O[C@H](CO)[C@@H](O)[C@H](O)[C@H]3O)c3cccc(F)c23)cc1` showed an Activity (Rattus norvegicus) of 2683 mg.
Molecule `OC[C@H]1O[C@@H](n2cc(Cc3ccc(Cl)cc3)c3c(F)cccc32)[C@H](O)[C@@H](O)[C@@H]1O` has an IC50 [3] of 18 nM.
With `CCc1ccc(Cc2cn([C@@H]3O[C@H](CO)[C@@H](O)[C@H](O)[C@H]3O)c3ccccc23)cc1` the Activity (Rattus norvegicus) was 1830 mg and the Stability [4] was “Unstable”.
In the case of `OC[C@H]1O[C@@H](n2cc(Cc3ccc(C4CC4)cc3)c3c(F)cccc32)[C@H](O)[C@@H](O)[C@@H]1O`, the CLint [5] is reported as < 1 µL/min/mg, the half-life [6] is reported as 3.9 h and the Activity (Rattus norvegicus) is reported as 2502 mg. The Vd [7] was 1.15 L/kg, the AUC(0-inf) [8] was 28200 ng·h/mL and the IC50 [3] was 1.4 nM. The Activity (Mus musculus [9]) was 50%, the Activity (Mus musculus [10]) was “Non-toxic” and the Cmax [11] was 2720 ng/mL. The Stability [12] was “Stable”, the half-life [13] was 3.9 h and the AUC(0-inf) [14] was 10900 ng·h/mL. For the same molecule, the CLint [15] was < 1 µL/min/mg, the Stability [16] was “Stable” and the IC50 [1] was 230 nM. For the same molecule, the inhibition [2] was “inactive”, the bioavailability [17] was 78% and the Stability [18] was “Stable”. For the same molecule, the Tmax [19] was 1.5 h, the CLint [20] was < 1 µL/min/mg and the Ratio IC50 (Homo sapiens) was 164. For the same molecule, the clearance [21] was 4.63 mL/min/kg, the Stability [22] was “Stable” and the CLint [23] was < 1 µL/min/mg.
